Laboratory results published in ChEMBL document CHEMBL1122134, “Antimalarials. 14. 5-(aryloxy)-4-methylprimaquine analogues. A highly effective series of blood and tissue schizonticidal agents” (1982).

Tests used:
[1] = tested on: Plasmodium cynomolgi; experiment: Radical curative activity in sporozoite-induced Plasmodium cynomolgi infected Rhesus monkeys (Macaca mulatta) on 14 mg/kg/day peroral dose after 1 day; assay type: functional; conditions: route oral
Procedure, shortened: (§1)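 Single oral dose (×1) in P. cynomolgi-infected rhesus monkeys, given alone or with chloroquine phosphate at 5 mg/kg of salt (×7). Drug was given in salt form but dose calculated as free base. Each animal scored as cure (C), suppressive failure (SF, blood not cleared) or relapse (R, tissues not cleared).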

[2] = tested on: Mus musculus; experiment: Suppressive antimalarial activity against Plasmodium berghei in Rane mice (Mus musculus) test (five mice (Mus musculus)) at a dose of 160 mg/kg (X 1); assay type: functional
Procedure, shortened: (§2)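 Mice infected with Plasmodium berghei; five mice per dose. A single subcutaneous dose (mg/kg, ×1) was given 72 h after infection. Activity was scored as the increase in mean survival time over infected controls, with an increase of at least 100% counted as active. Cures are mice surviving at 60 days postinfection. Deaths attributed to the drug were scored as toxic.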

[3] = tested on: Mus musculus; experiment: Number of animals found toxic out of five mice (Mus musculus) infected with Plasmodium berghei at 640 mg/kg(X 1) subcutaneous administration
[4] = tested on: Mus musculus; experiment: Number of animals found toxic out of five mice (Mus musculus) infected with Plasmodium berghei at 320 mg/kg(X 1) subcutaneous administration
[5] = tested on: Mus musculus; experiment: Suppressive antimalarial activity against Plasmodium berghei in Rane mice (Mus musculus) test (five mice (Mus musculus)) 20 mg/kg (X 1); assay type: functional; procedure, shortened: as §2
[6] = tested on: Mus musculus; experiment: Suppressive antimalarial activity against Plasmodium berghei in Rane mice (Mus musculus) test (five mice (Mus musculus))80 mg/kg (X 1); assay type: functional; procedure, shortened: as §2
[7] = tested on: Plasmodium cynomolgi; experiment: Radical curative activity in sporozoite-induced Plasmodium cynomolgi infected Rhesus monkeys (Macaca mulatta) after 3.5 mg/kg/day (x1) oral dose; assay type: functional; procedure, shortened: as §1
[8] = tested on: Mus musculus; experiment: Suppressive antimalarial activity against Plasmodium berghei in Rane mice (Mus musculus) test (five mice (Mus musculus)) 40 mg/kg (X 1); assay type: functional; procedure, shortened: as §2
[9] = tested on: Plasmodium cynomolgi; experiment: Radical curative activity in sporozoite-induced Plasmodium cynomolgi infected Rhesus monkeys (Macaca mulatta) on 7 mg/kg/day peroral dose after 1 day; assay type: functional; conditions: route oral; procedure, shortened: as §1
[10] = tested on: Plasmodium cynomolgi; experiment: Radical curative activity in sporozoite-induced Plasmodium cynomolgi infected Rhesus monkeys (Macaca mulatta) on 1.75 mg/kg/day oral dose after 1 day; assay type: functional; procedure, shortened: as §1
[11] = Molar primaquine Index value of compound was determined; assay type: functional
[12] = tested on: Mus musculus; experiment: Number of cures out of five mice (Mus musculus) infected with Plasmodium berghei at 160 mg/kg(X 1) subcutaneous administration
[13] = tested on: Plasmodium cynomolgi; experiment: Cures in sporozoite-induced Plasmodium cynomolgi infected Rhesus monkeys (Macaca mulatta) on 0.316 mg/kg/day peroral dose after 7 days, n=2; assay type: functional; conditions: route oral
[14] = tested on: Mus musculus; experiment: Number of cures out of five mice (Mus musculus) infected with Plasmodium berghei at 80 mg/kg(X 1) subcutaneous administration
[15] = tested on: Plasmodium cynomolgi; experiment: Cures in sporozoite-induced Plasmodium cynomolgi infected Rhesus monkeys (Macaca mulatta) at 1 mg/kg/day (x 7) peroral dose; n=3; assay type: functional; conditions: route oral
[16] = tested on: Mus musculus; experiment: Number of cures out of five mice (Mus musculus) infected with Plasmodium berghei at 640 mg/kg(X 1) subcutaneous administration
[17] = tested on: Mus musculus; experiment: Number of cures out of five mice (Mus musculus) infected with Plasmodium berghei at 40 mg/kg(X 1) subcutaneous administration
[18] = tested on: Mus musculus; experiment: Number of cures out of five mice (Mus musculus) infected with Plasmodium berghei at 10 mg/kg(X 1) subcutaneous administration
[19] = tested on: Mus musculus; experiment: Number of cures out of five mice (Mus musculus) infected with Plasmodium berghei at 20 mg/kg(X 1) subcutaneous administration
[20] = tested on: Mus musculus; experiment: Number of cures out of five mice (Mus musculus) infected with Plasmodium berghei at 320 mg/kg(X 1) subcutaneous administration
[21] = tested on: Mus musculus; experiment: Number of cures out of five mice (Mus musculus) infected with Plasmodium berghei at 5 mg/kg(X 1) subcutaneous administration
[22] = tested on: Plasmodium cynomolgi; experiment: Cures in sporozoite-induced Plasmodium cynomolgi infected Rhesus monkeys (Macaca mulatta) on 0.1 mg/kg/day peroral dose after 7 days, n=3; assay type: functional; conditions: route oral
[23] = tested on: Plasmodium cynomolgi; experiment: Suppressive failures in sporozoite-induced Plasmodium cynomolgi infected Rhesus monkeys (Macaca mulatta) on 1.75 mg/kg/day peroral dose after 1 day; assay type: functional; conditions: route oral; procedure, shortened: as §1
[24] = tested on: Plasmodium cynomolgi; experiment: Cures in sporozoite-induced Plasmodium cynomolgi infected Rhesus monkeys (Macaca mulatta) on peroral 14 mg/kg/day (x 1) dose; assay type: functional; conditions: route oral; procedure, shortened: as §1
[25] = tested on: Plasmodium cynomolgi; experiment: Cures in sporozoite-induced Plasmodium cynomolgi infected Rhesus monkeys (Macaca mulatta) on 1 mg/kg/day peroral dose after 7 days, n=2; assay type: functional; conditions: route oral
[26] = tested on: Plasmodium cynomolgi; experiment: Relapses in sporozoite-induced Plasmodium cynomolgi infected Rhesus monkeys (Macaca mulatta) on 0.4375 mg/kg/day peroral dose after 1 day; assay type: functional; conditions: route oral; procedure, shortened: as §1
[27] = tested on: Plasmodium cynomolgi; experiment: Cures in sporozoite-induced Plasmodium cynomolgi infected Rhesus monkeys (Macaca mulatta) on 0.1 mg/kg/day peroral dose after 7 days, n=2; assay type: functional; conditions: route oral
[28] = tested on: Plasmodium cynomolgi; experiment: Cures in sporozoite-induced Plasmodium cynomolgi infected Rhesus monkeys (Macaca mulatta) on 7 mg/kg/day peroral dose after 1 day; assay type: functional; conditions: route oral; procedure, shortened: as §1
[29] = tested on: Mus musculus; experiment: Number of mice (Mus musculus) found toxic when infected with Plasmodium berghei at 640 mg/kg(X 1) subcutaneous administration
[30] = tested on: Plasmodium cynomolgi; experiment: Cures in sporozoite-induced Plasmodium cynomolgi infected Rhesus monkeys (Macaca mulatta) on 3.5 mg/kg/day peroral dose after 1 day; assay type: functional; conditions: route oral; procedure, shortened: as §1
[31] = tested on: Plasmodium cynomolgi; experiment: Relapses in sporozoite-induced Plasmodium cynomolgi infected Rhesus monkeys (Macaca mulatta) on 0.875 mg/kg/day peroral dose after 1 day; assay type: functional; conditions: route oral; procedure, shortened: as §1
[32] = tested on: Mus musculus; experiment: Mean survival time of mice (Mus musculus) infected with Plasmodium berghei at 5 mg/kg(X 1)subcutaneous administration
[33] = tested on: Plasmodium cynomolgi; experiment: Suppressive failures in sporozoite-induced Plasmodium cynomolgi infected Rhesus monkeys (Macaca mulatta) on 3.5 mg/kg/day peroral dose after 1 day; assay type: functional; conditions: route oral; procedure, shortened: as §1
[34] = tested on: Plasmodium cynomolgi; experiment: Suppressive failures in sporozoite-induced Plasmodium cynomolgi infected Rhesus monkeys (Macaca mulatta) on 0.875 mg/kg/day peroral dose after 1 day; assay type: functional; conditions: route oral; procedure, shortened: as §1
[35] = tested on: Plasmodium cynomolgi; experiment: Cures in sporozoite-induced Plasmodium cynomolgi infected Rhesus monkeys (Macaca mulatta) on 1.3 mg/kg/day peroral dose after 7 days, n=6; assay type: functional; conditions: route oral
[36] = tested on: Mus musculus; experiment: Number of animals found toxic out of five mice (Mus musculus) infected with Plasmodium berghei at 160 mg/kg(X 1)subcutaneous administration
[37] = tested on: Mus musculus; experiment: Number of animals found toxic out of five mice (Mus musculus) infected with Plasmodium berghei at 320 mg/kg(X 1)subcutaneous administration
[38] = tested on: Mus musculus; experiment: Suppressive antimalarial activity against Plasmodium berghei in Rane mice (Mus musculus) test (five mice (Mus musculus)) at a dose of 5 mg/kg(X 1)A-active; assay type: functional; procedure, shortened: as §2
[39] = tested on: Mus musculus; experiment: Number of animals found toxic out of five mice (Mus musculus) infected with Plasmodium berghei at 640 mg/kg(X 1) subcutaneous administration; remark: listed apart in the source
[40] = tested on: Mus musculus; experiment: Suppressive antimalarial activity against Plasmodium berghei in Rane mice (Mus musculus) test (five mice (Mus musculus)) at a dose of 5 mg/kg(X 1); assay type: functional; procedure, shortened: as §2
[41] = tested on: Mus musculus; experiment: Suppressive antimalarial activity against Plasmodium berghei in Rane mice (Mus musculus) test (five mice (Mus musculus)) 10 mg/kg(X 1); assay type: functional; procedure, shortened: as §2

| Compound | Cures [3] | Toxic animals (out of 5) [4] | Molar primaquine Index [11] | Cures [12] | Cures [13] | Cures [14] | Cures [15] | Cures [16] | Cures [17] | Cures [18] | Cures [19] | Cures [20] | Cures [22] | further results |
| --- | --- | --- | --- | --- | --- | --- | --- | --- | --- | --- | --- | --- | --- | --- |
| COc1cc(NC(C)CCCN)c2ncccc2c1 (stereo not given) [PRIMAQUINE] | 5 | 5 | – | – | – | – | – | – | – | – | – | – | – | Cures [1]: 2; MST [2]: 7; MST [5]: 2.2; MST [6]: 6.4; Cures [7]: 2; MST [8]: 4.2; Cures [9]: 1; Cures [10]: 2 |
| COc1cc(NC(C)CCCN)c2nccc(C)c2c1Oc1ccc(Cl)c(Cl)c1.O=P(O)(O)O (stereo not given) | – | – | 1.3 | 5 | 1 | 5 | 3 | 5 | 5 | 5 | 5 | 5 | 0 | Cures [21]: 4 |
| COc1cc(NC(C)CCCN)c2nccc(C)c2c1Oc1cccc(C(F)(F)F)c1.O=C(O)CCC(=O)O (stereo not given) | – | – | 4.8 | 5 | 2 | 5 | – | 1 | 5 | 2 | 5 | 5 | – | Suppressive failures [23]: 4; Cures [24]: 1; Cures [25]: 2; Relapses [26]: 4; Cures [27]: 0; Cures [28]: 2; Cures [29]: 4; Cures [30]: 1; Relapses [31]: 1; MST [32]: 6.9; Suppressive failures [33]: 1; Suppressive failures [34]: 3 |
| COc1cc(NC(C)CCCN)c2ncccc2c1 (stereo not given) | – | – | 1 | – | – | – | – | – | – | – | – | – | – | – |
| COc1cc(NC(C)CCCN)c2ncccc2c1.O=P(O)(O)O.O=P(O)(O)O (stereo not given) [PRIMAQUINE PHOSPHATE] | 5 | 5 | – | – | 0 | – | – | – | – | – | – | – | – | Cures [35]: 6; MST [2]: 10.8; Cures [36]: 2; Cures [25]: 1; MST [5]: 4; MST [6]: 9.4; MST [8]: 5 |
| COc1cc(NC(C)CCCN)c2nccc(C)c2c1Oc1ccc(F)cc1.O=P(O)(O)O (stereo not given) | – | – | 4.2 | 5 | 2 | 5 | 3 | 3 | 5 | 3 | 4 | 4 | 0 | Cures [37]: 1; MST [38]: 7; Cures [39]: 2 |
| COc1ccc(Oc2c(OC)cc(NC(C)CCCN)c3nccc(C)c23)cc1.O=P(O)(O)O (stereo not given) | – | – | 4.3 | 5 | 2 | 5 | 3 | 2 | 5 | – | 1 | 5 | – | Cures [4]: 0; MST [40]: 5.5; Cures [27]: 0; MST [41]: 5.9 |
| COc1cc(NC(C)CCCN)c2nccc(C)c2c1Oc1ccc(Cl)cc1Cl.O=P(O)(O)O (stereo not given) | 2 | 1 | 1.3 | 5 | 1 | 5 | 3 | 3 | 5 | 1 | 5 | 4 | 0 | MST [40]: 5 |
